According to ChEMBL document CHEMBL1914440, “Discovery of potent, selective, and orally bioavailable alkynylphenoxyacetic acid CRTH2 (DP2) receptor antagonists for the treatment of allergic inflammatory diseases” (J Med Chem, 2011):
pIC50, pKi: −log10 of the molar value. ≈ marks a conversion by molar mass, not a printed value. Blank lines part the entries; values can stand above or below the compound they belong to.

Legend:
[1] = target: T1, Prostaglandin D2 receptor 2 (Homo sapiens, UniProt Q9Y5Y4); assay: Displacement of [3H]PGD2 from human CRTH2 expressed in chinese hamster CHO cells by liquid scintillation counting; format: cell-based
T1 sequence (Q9Y5Y4 whole entry): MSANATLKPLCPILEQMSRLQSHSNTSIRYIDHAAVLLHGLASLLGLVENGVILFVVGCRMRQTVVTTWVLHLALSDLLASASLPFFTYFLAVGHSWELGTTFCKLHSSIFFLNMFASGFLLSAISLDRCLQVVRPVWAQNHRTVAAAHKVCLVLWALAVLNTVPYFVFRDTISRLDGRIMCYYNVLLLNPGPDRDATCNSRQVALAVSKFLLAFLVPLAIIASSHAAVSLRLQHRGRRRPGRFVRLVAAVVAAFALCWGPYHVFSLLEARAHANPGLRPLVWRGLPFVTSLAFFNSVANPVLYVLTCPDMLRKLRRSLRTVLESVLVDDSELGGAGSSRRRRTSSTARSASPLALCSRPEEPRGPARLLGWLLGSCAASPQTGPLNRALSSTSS
In short: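 Scintillation proximity competition assay: 2–5 μg human CRTH2 cell membranes, 1.5 nM [3H]PGD2, WGA-SPA beads, 10 mM HEPES/KOH pH 7.4, 10 mM MnCl2, protease inhibitors, 1% DMSO; 90 min, room temperature, shaking. Nonspecific binding defined with 1 μM PGD2. Ki by Cheng–Prusoff, mean of ≥3 independent dose–response experiments.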

[2] = target: T2, Prostaglandin D2 receptor 2 (Mus musculus, UniProt Q9Z2J6); assay: Displacement of [3H]PGD2 from mouse CRTH2 expressed in human HEK cells by liquid scintillation counting; format: cell-based, HEK293
T2 sequence (Q9Z2J6 whole entry): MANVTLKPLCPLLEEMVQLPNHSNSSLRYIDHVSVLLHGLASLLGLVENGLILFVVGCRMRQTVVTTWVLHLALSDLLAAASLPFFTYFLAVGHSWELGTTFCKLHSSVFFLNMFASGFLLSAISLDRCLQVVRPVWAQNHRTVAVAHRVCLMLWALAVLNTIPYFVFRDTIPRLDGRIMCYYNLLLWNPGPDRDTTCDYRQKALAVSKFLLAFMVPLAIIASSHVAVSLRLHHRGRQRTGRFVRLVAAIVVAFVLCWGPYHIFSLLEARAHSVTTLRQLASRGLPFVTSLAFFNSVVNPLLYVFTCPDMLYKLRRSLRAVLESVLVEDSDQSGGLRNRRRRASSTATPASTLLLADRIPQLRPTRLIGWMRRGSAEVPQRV
In short: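 Mouse CRTH2 cDNA stably expressed in HEK293(EBNA) cells (hygromycin-selected) and membranes made by nitrogen cavitation. SPA competition uses 2–5 μg membranes, 1.5 nM [3H]PGD2, HEPES/KOH pH 7.4 with 10 mM MnCl2, 1% DMSO, 90 min at room temperature. Nonspecific binding defined with 1 μM PGD2. Ki by Cheng–Prusoff, ≥3 independent experiments.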

[3] = target: T1, Prostaglandin D2 receptor 2; assay: Displacement of [3H]PGD2 from human CRTH2 expressed in chinese hamster CHO cells by liquid scintillation counting in the presence of 0.1% BSA; format: cell-based
In short: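 Scintillation proximity assay on 2–5 μg human CRTH2 membranes with WGA-SPA beads and 1.5 nM [3H]PGD2. Buffer: 10 mM HEPES/KOH pH 7.4, 10 mM MnCl2, protease inhibitors, 1% DMSO, 0.1% BSA. Incubated 90 min at room temperature with shaking. Nonspecific binding defined with 1 μM PGD2. Ki by Cheng–Prusoff, mean of at least three independent dose–response experiments.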

[4] = target: T1, Prostaglandin D2 receptor 2; assay: Antagonist activity at human CRTH2 expressed in human CHO cells by cellular dielectric spectroscopy
[5] = target: T1, Prostaglandin D2 receptor 2; assay: Antagonist activity at human CRTH2 expressed in […] by cellular dielectric spectroscopy in the presence of PGD2 and 0.1% BSA; format: functional, cell-based
In short: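 CHO-CRTH2 cells grown in HAM's F12 with 10% FCS and 400 μg/mL Geneticin, seeded at 100000 cells/well, 24 h at 37 °C. Washed in HBSS plus 10 mM HEPES pH 7.4 with 1% DMSO and 0.1% BSA. Compound added, then PGD2 at its EC80.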

Cytochrome P450 2C9 = Cytochrome P450 2C9 (Homo sapiens, UniProt P11712); assay: Inhibition of human recombinant CYP2C9 expressed in baculovirus infected insect cells preincubated for 15 mins measured after 30 mins by luminescence analysis; format: ADME
Cytochrome P450 2C9, sequence (P11712 whole entry): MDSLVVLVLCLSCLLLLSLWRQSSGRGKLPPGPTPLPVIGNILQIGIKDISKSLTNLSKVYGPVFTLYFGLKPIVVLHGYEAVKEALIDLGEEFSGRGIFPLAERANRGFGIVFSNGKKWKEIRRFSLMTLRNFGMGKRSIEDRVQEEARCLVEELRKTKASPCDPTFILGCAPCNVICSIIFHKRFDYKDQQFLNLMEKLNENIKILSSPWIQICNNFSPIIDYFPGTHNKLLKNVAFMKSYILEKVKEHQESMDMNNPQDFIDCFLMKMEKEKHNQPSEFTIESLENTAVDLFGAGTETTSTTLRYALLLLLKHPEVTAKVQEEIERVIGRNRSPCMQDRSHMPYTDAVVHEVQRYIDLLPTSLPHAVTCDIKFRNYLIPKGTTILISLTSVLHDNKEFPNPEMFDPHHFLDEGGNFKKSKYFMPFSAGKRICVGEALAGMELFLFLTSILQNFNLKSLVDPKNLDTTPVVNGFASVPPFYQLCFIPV

Rattus norvegicus = organism: Rattus norvegicus; assay: Inhibition of rat GABA gated chloride ion channel at 10 uM
In short: (§1)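 Selectivity screen: panel of 50 receptor and ion-channel targets, tested at 10 μM; EP2 by binding assay; GABA-gated Cl− channel from rat. Result expressed as % inhibition.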

[6] = target: Prostaglandin E2 receptor EP2 subtype (Homo sapiens) (UniProt P43116); assay: Inhibition of EP2 receptor at 10 uM; in short: as §1
Prostaglandin E2 receptor EP2 subtype (Homo sapiens), sequence (P43116 whole entry): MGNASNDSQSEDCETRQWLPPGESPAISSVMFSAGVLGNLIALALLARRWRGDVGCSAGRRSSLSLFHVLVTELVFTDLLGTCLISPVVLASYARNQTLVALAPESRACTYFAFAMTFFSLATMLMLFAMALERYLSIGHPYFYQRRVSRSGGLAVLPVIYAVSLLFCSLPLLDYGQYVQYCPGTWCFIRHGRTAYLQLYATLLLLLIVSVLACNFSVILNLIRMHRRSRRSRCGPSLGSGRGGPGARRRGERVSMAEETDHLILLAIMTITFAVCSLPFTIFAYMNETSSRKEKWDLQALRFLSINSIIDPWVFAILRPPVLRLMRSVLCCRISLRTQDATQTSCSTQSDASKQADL

[7] = Percentage unbound in human plasma; format: ADME, cell-free
[8] = Percentage unbound in rat plasma; format: ADME, cell-free
[9] = Percentage unbound in mouse plasma; format: ADME, cell-free
[10] = Intrinsic clearance in human liver microsomes assessed per mg of protein at 1 uM by LC/MS/MS analysis; format: ADME, Microsome
[11] = Intrinsic clearance in rat liver microsomes assessed per mg of protein at 1 uM by LC/MS/MS analysis; format: ADME, Microsome
[12] = Kinetic solubility of the compound in 2% DMSO; format: physicochemical; settings: read-out: Kinetic_solubility
[13] = Kinetic solubility of the compound in phosphate buffered saline; format: physicochemical; settings: read-out: Kinetic_solubility
[14] = Apparent permeability across human Caco2 cells at 1 uM after 2 hrs by LC/MS/MS analysis; format: ADME, cell-based; settings: Caco-2
[15] = Lipophilicity, log D of the compound at pH 7.4; format: physicochemical; settings: buffer
[16] = Clearance in BALB/c mouse at 0.2 mg/kg, iv and 1 mg/kg, po by LC/MS/MS analysis; format: ADME, organism-based; settings: in vivo
In short: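 Low-dose cassette PK in mouse: 0.2 mg/kg iv and 1 mg/kg po.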

[17] = Oral bioavailability in BALB/c mouse at 1 mg/kg by LC/MS/MS analysis; format: ADME, organism-based; settings: in vivo
In short: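 Oral bioavailability in mouse from a 1 mg/kg po dose given in a cocktail (cassette) experiment.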

[18] = Half life in BALB/c mouse at 0.2 mg/kg, iv by LC/MS/MS analysis; format: ADME, organism-based; design: dose 0.2 mg/kg, route intravenous; settings: in vivo
[19] = Half life in BALB/c mouse at 1 mg/kg, po by LC/MS/MS analysis; format: ADME, organism-based; design: dose 1 mg/kg, route oral; settings: in vivo
[20] = Volume of distribution at steady state in BALB/c mouse at 0.2 mg/kg, iv and 1 mg/kg, po by LC/MS/MS analysis; settings: in vivo, read-out: Vdss
[21] = Clearance in BALB/c mouse at 5 mg/kg, po by LC/MS/MS analysis; format: ADME, organism-based; design: dose 5 mg/kg, route oral; settings: in vivo
[22] = Thermodynamic solubility of the compound in 50 mM phosphate buffered saline at pH 7.4; format: physicochemical; settings: read-out: Therm_solubility
In short: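 Thermodynamic solubility measured in 50 mM PBS at pH 7.4.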

[23] = Half life in Sprague-Dawley rat at 1 mg/kg, iv and 5 mg/kg, po by LC/MS/MS analysis; format: ADME, organism-based; settings: in vivo
[24] = Half life in BALB/c mouse at 1 mg/kg, iv and 5 mg/kg, po by LC/MS/MS analysis; format: ADME, organism-based; settings: in vivo

pKi [1]: 7.54
pKi [2]: 7.43
pIC50 [3]: 7.54
pIC50 [4]: 6.94
pIC50 [5]: 5.92
pIC50 (Cytochrome P450 2C9): 5.84
inhibition (Rattus norvegicus): 76%
inhibition [6]: 66%
fraction unbound [7]: < 0.003
fraction unbound [8]: < 0.003
fraction unbound [9]: < 0.003
microsomal CLint at 1 µM [10]: 12 µL/min/mg
microsomal CLint at 1 µM [11]: 27 µL/min/mg
solubility kinetic [12]: > 200 µM
solubility kinetic [13]: > 200 µM
Papp at 2 h, 1 µM [14]: 18.4 ×10⁻⁶ cm/s
logD [15]: 0.5
clearance [16]: 16.7 mL/min/kg
bioavailability [17]: 82%
half-life [18]: 0.3 h
half-life [19]: 1.6 h
Vd [20]: 0.3 L/kg
SMILES: O=C(O)COc1ccc(Cl)cc1C#Cc1cccc(Cl)c1

pKi [1]: 8.05
fraction unbound [7]: 0.008
fraction unbound [8]: 0.01
fraction unbound [9]: 0.024
microsomal CLint at 1 µM [10]: 11 µL/min/mg
microsomal CLint at 1 µM [11]: < 10 µL/min/mg
Papp at 2 h, 1 µM [14]: 11.8 ×10⁻⁶ cm/s
CL/F [21]: 5 mL/min/kg
solubility thermodynamic [22]: 760 µg/mL (≈ 1930 µM)
half-life [23]: 4.4 h
half-life [24]: 2.2 h
SMILES: CCCS(=O)(=O)c1cccc(C#Cc2cc(Cl)ccc2OCC(=O)O)c1
